# Measured values reported in ChEMBL document CHEMBL1629558, “Effect of electrical current on the activities of antimicrobial agents against Pseudomonas aeruginosa, Staphylococcus aureus, and Staphylococcus epidermidis biofilms” (2009).
# Experiments:
# Format in all cases: functional
# [1] = tested on: Staphylococcus epidermidis; test: Antimicrobial activity against Staphylococcus epidermidis Xen 43 by broth microdilution method
# [2] = tested on: Staphylococcus aureus; test: Antimicrobial activity against Staphylococcus aureus Xen 30 biofilm assessed as log10 CFU/cm'2 in bacterial count
# How it was run: (§1)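 Biofilms grown on Teflon coupons in a CDC biofilm reactor (1 ml of 10^8 CFU/ml inoculum, 37°C shaking 18 h, then 18 h at room temperature). Coupons then sat 24 h at room temperature in flow chambers with fresh medium ± drug ± direct current via graphite electrodes. Biofilm removed by vortex plus 5 min sonication, plated on blood agar (37°C, 5% CO2, 48 h). Triplicate; mean log10 CFU/cm2.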
# [3] = tested on: Staphylococcus aureus; test: Antimicrobial activity against Staphylococcus aureus Xen 30 biofilm assessed as log10 CFU/cm'2 in bacterial count in presence of 2000 microamperes of electric current by bioelectric effect assay; how it was run: as §1
# [4] = tested on: Staphylococcus epidermidis; test: Antimicrobial activity against Staphylococcus epidermidis Xen 43 biofilm assessed as log10 CFU/cm'2 in bacterial count; how it was run: as §1
# [5] = tested on: Staphylococcus epidermidis; test: Antimicrobial activity against Staphylococcus epidermidis Xen 43 biofilm assessed as log10 CFU/cm'2 in bacterial count in presence of 200 microamperes of electric current by bioelectric effect assay; how it was run: as §1
# [6] = tested on: Pseudomonas aeruginosa; test: Antimicrobial activity against Pseudomonas aeruginosa Xen 5 by broth microdilution method
# How it was run: (§2)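 Planktonic MICs determined by CLSI broth microdilution; strains (MRSA Xen 30, P. aeruginosa Xen 5) stored at −70°C.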
# [7] = tested on: Pseudomonas aeruginosa; test: Antimicrobial activity against Pseudomonas aeruginosa Xen 5 biofilm assessed as log10 CFU/cm'2 in bacterial count; how it was run: as §1
# [8] = tested on: Pseudomonas aeruginosa; test: Antimicrobial activity against Pseudomonas aeruginosa Xen 5 biofilm assessed as log10 CFU/cm'2 in bacterial count in presence of 2000 microamperes of electric current by bioelectric effect assay; how it was run: as §1
# [9] = tested on: Staphylococcus aureus; test: Antimicrobial activity against Staphylococcus aureus Xen 30 by broth microdilution method; how it was run: as §2
# [10] = tested on: Pseudomonas aeruginosa; test: Antimicrobial activity against Pseudomonas aeruginosa Xen 5 biofilm assessed as log10 CFU/cm'2 in bacterial count in presence of 200 microamperes of electric current by bioelectric effect assay; how it was run: as §1
# [11] = tested on: Staphylococcus epidermidis; test: Antimicrobial activity against Staphylococcus epidermidis Xen 43 biofilm assessed as log10 CFU/cm'2 in bacterial count in presence of 2000 microamperes of electric current by bioelectric effect assay; how it was run: as §1
# [12] = tested on: Staphylococcus aureus; test: Antimicrobial activity against Staphylococcus aureus Xen 30 biofilm assessed as log10 CFU/cm'2 in bacterial count in presence of 200 microamperes of electric current by bioelectric effect assay
# How it was run: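 MRSA Xen 30 biofilms grown on Teflon coupons (12.5 mm) in a CDC biofilm reactor seeded with 1 ml of 10^8 CFU/ml: 18 h 37°C with shaking, then 18 h room temperature. Coupons were exposed in flow chambers to fresh medium ± antimicrobial with direct current for 24 h at room temperature. Biofilm was dislodged by vortex and sonication, then plated on blood agar. Counts are mean log10 CFU/cm2 from triplicate experiments.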
# [13] = tested on: Staphylococcus aureus; test: Antimicrobial activity against Staphylococcus aureus Xen 30 biofilm assessed as log10 CFU/cm'2 in bacterial count in presence of 20 microamperes of electric current by bioelectric effect assay; how it was run: as §1
SMILES,MIC [1],log10cfu [2],log10cfu [3],log10cfu [4],log10cfu [5],MIC [6],log10cfu [7],log10cfu [8],MIC [9],log10cfu [10],log10cfu [11],log10cfu [12],log10cfu [13]
CC(=O)NC[C@H]1CN(c2ccc(N3CCOCC3)c(F)c2)C(=O)O1 [LINEZOLID],1 µg/mL,0.62,1.51,0.22,0.63,–,–,–,–,–,–,–,–
CO/N=C(\C(=O)N[C@@H]1C(=O)N2C(C(=O)[O-])=C(C[N+]3(C)CCCC3)CS[C@H]12)c1csc(N)n1,–,–,–,–,–,2 µg/mL,0.96,1.43,–,–,–,–,–
CC[C@H]1OC(=O)[C@H](C)[C@@H](O[C@H]2C[C@@](C)(OC)[C@@H](O)[C@H](C)O2)[C@H](C)[C@@H](O[C@@H]2O[C@H](C)C[C@H](N(C)C)[C@H]2O)[C@](C)(O)C[C@@H](C)C(=O)[C@H](C)[C@@H](O)[C@]1(C)O [ERYTHROMYCIN],0.125 µg/mL,-0.17,0.27,0.7,2.04,–,–,–,0.5 µg/mL,–,–,–,–
NC[C@H]1O[C@H](O[C@H]2[C@H](O)[C@@H](O[C@H]3O[C@H](CO)[C@@H](O)[C@H](N)[C@H]3O)[C@H](N)C[C@@H]2N)[C@H](N)C[C@@H]1O [TOBRAMYCIN],0.25 µg/mL,0.86,2,0.2,–,1 µg/mL,1.69,–,4 µg/mL,2.48,3.08,–,–
CCCCCCCCCC(=O)N[C@@H](Cc1c[nH]c2ccccc12)C(=O)N[C@H](CC(N)=O)C(=O)N[C@@H](CC(=O)O)C(=O)N[C@@H]1C(=O)NCC(=O)N[C@@H](CCCN)C(=O)N[C@@H](CC(=O)O)C(=O)N[C@H](C)C(=O)N[C@@H](CC(=O)O)C(=O)NCC(=O)N[C@H](CO)C(=O)N[C@@H]([C@H](C)CC(=O)O)C(=O)N[C@@H](CC(=O)c2ccccc2N)C(=O)O[C@@H]1C,0.125 µg/mL,1.63,–,-0.38,–,–,–,–,1 µg/mL,–,1.2,1.94,–
O=C(O)c1cn(C2CC2)c2cc(N3CCNCC3)c(F)cc2c1=O [CIPROFLOXACIN],–,–,–,–,–,–,-0.63,1.86,–,–,–,–,–
COc1c(N2C[C@@H]3CCCN[C@@H]3C2)c(F)cc2c(=O)c(C(=O)O)cn(C3CC3)c12 [MOXIFLOXACIN],≤ 0.125 µg/mL,1.33,–,-0.41,–,–,–,–,2 µg/mL,–,0.82,–,2.1
CN[C@H](CC(C)C)C(=O)N[C@H]1C(=O)N[C@@H](CC(N)=O)C(=O)N[C@H]2C(=O)N[C@H]3C(=O)N[C@H](C(=O)N[C@H](C(=O)O)c4cc(O)cc(O)c4-c4cc3ccc4O)[C@H](O)c3ccc(c(Cl)c3)Oc3cc2cc(c3O[C@@H]2O[C@H](CO)[C@@H](O)[C@H](O)[C@H]2O[C@H]2C[C@](C)(N)[C@H](O)[C@H](C)O2)Oc2ccc(cc2Cl)[C@H]1O [VANCOMYCIN],–,-0.31,–,0.7,–,–,–,–,–,–,2.09,1.59,–
CO[C@H]1/C=C/O[C@@]2(C)Oc3c(C)c(O)c4c(O)c(c(/C=N/N5CCN(C)CC5)c(O)c4c3C2=O)NC(=O)/C(C)=C\C=C\[C@H](C)[C@H](O)[C@@H](C)[C@@H](O)[C@@H](C)[C@H](OC(C)=O)[C@@H]1C [RIFAMPIN],≤ 0.125 µg/mL,0.86,1.78,0.17,–,–,–,–,2 µg/mL,–,2.5,–,–
CN(C)c1ccc(O)c2c1C[C@H]1C[C@H]3[C@H](N(C)C)C(O)=C(C(N)=O)C(=O)[C@@]3(O)C(O)=C1C2=O [MINOCYCLINE],1 µg/mL,0.7,–,-0.18,3.32,–,–,–,4 µg/mL,–,–,–,2.04
